The subject of series [1] is Clostridioides difficile. In words: Antibacterial activity against Clostridium difficile NAP1 assessed as concentration required for complete inhibition of TCA-induced spore germination measured after 20 mins under anaerobic condition. Type of series: functional. The following applies: NAP1, 20 min, read-out: MEC. In short, it runs like this: (§1)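 Spores (~0.5 McFarland, heat-treated 65 °C for 30 min) inoculated anaerobically into pre-reduced (2–3 h) BHIS (0.5% yeast extract, 0.1% L-cysteine) containing 2000 μM taurocholate plus analogue at varying concentrations; OD600 read each minute for 20 min, normalized to t0. Complete inhibition = relative OD600 ≥0.95 at 20 min; triplicate wells, solvent (DMSO or DMSO/ethanol) controls.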

A short description of series [2]: in vitro. The following applies: human, Caco-2.
Series [3] deals with Clostridioides difficile. Kind of series: Inhibition of TCA-induced spore germination in Clostridium difficile NAP1 assessed as spore germination at 10 uM measured after 20 mins under anaerobic condition by phase-contrast microscopic analysis relative to control. Also noted: scale not given: the % may be the effect or the level left. It is filed as functional. Summed up: (§2)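 Heat-treated spores exposed to BHIS with 2000 μM taurocholate plus analogue or DMSO control; t0 samples put on ice at once, t20 samples held 20 min at room temperature then iced; phase-bright spores and phase-dark germinated cells counted by hemocytometer under phase-contrast. % germination of total cells; relative value = (t20−t0) test/(t20−t0) control; triplicate, mean ± SD.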

The nature of series [4]: in vitro. As to conditions: human, Caco-2. The source holds these as a separate data set.
Series [5] concerns the target Clostridioides difficile. Kind of series: Inhibition of TCA-induced spore germination in Clostridium difficile NAP1 at 0.2 mM using varying levels of TCA measured after 20 mins under anaerobic condition. Type of series: functional.
Series [6] concerns Clostridioides difficile. In words: Inhibition of TCA-induced spore germination in Clostridium difficile NAP1 at 50 uM measured after 20 mins under anaerobic condition by phase-contrast microscopic analysis. It is filed as functional. In short, it runs like this: as §2
The conditions of series [7]: human, caco-2, 10 µM.
The conditions of series [8]: human, caco-2, 10 µM. The source holds these as a separate data set.
Series [9] deals with Clostridioides difficile. In words: Competitive inhibition of taurocholate-induced spore germination in Clostridium difficile UK1 at 0.2 mM by Michaelis-Menten kinetic analysis. Type of series: functional.
Series [10] deals with Clostridioides difficile. In words: Inhibition of taurocholate/glycine-induced spore germination in Clostridium difficile 630 preincubated for 15 mins followed by taurocholate/glycine addition measured every minute for 90 mins. It is filed as functional.
Series [11] relates to Clostridioides difficile. Kind of series: Induction of spore germination in Clostridium difficile NAP1 at 1500 to 2000 uM measured after 20 mins under anaerobic condition.
Series [12] has as its system Clostridioides difficile. In words: Inhibition of TCA-induced spore germination in Clostridium difficile NAP1 assessed as compound concentration required for complete inhibition by spectrophotometric method. Type of series: functional. The following applies: read-out: MEC. Summed up:
as §1

The source made the active and inactive calls. No cut-off for these calls is given here. Bounds are passed on as bounds.

The Papp A→B is how fast a substance crosses the layer from the apical side. As usually defined, the Papp B→A is how fast a substance crosses the layer from the basolateral side. One may read the Ki as a dissociation constant, usually derived from enzyme kinetics or from competition with a known ligand. In general, Papp refers to a coefficient for how fast a substance crosses the barrier. One may read the IC50 as the midpoint of a concentration-inhibition curve.

`CO[C@@H]1CC[C@@]2(C)[C@@H](C1)C[C@H](OC)[C@@H]1[C@@H]2CC[C@]2(C)[C@@H]([C@H](C)CCC(=O)N3CCCC3)CC[C@@H]12`: in the series on Clostridioides difficile [1], the minimal effective concentration was determined as 1000 µM.
In the series “in vitro [2]”, `CO[C@@H]1CC[C@@]2(C)[C@@H](C1)C[C@@H](OS(=O)(=O)[O-])[C@@H]1[C@@H]2CC[C@]2(C)[C@@H]([C@H](C)CCC(=O)c3nnn[n-]3)CC[C@@H]12.[Na+].[Na+]` had a Papp A→B at 10 µM of 0.4 ×10⁻⁶ cm/s. Further, the minimal effective concentration with Clostridioides difficile [1] was determined as 25 µM. In addition, the Activity in the series on Clostridioides difficile [3] is given as 51%. The compound also had a Papp B→A at 10 µM in “in vitro [4]” of 0.4 ×10⁻⁶ cm/s.
For `CO[C@@H]1CC[C@@]2(C)[C@@H](C1)C[C@@H](OC)[C@@H]1[C@@H]2CC[C@]2(C)[C@@H]([C@H](C)CCC(=O)N3CCCC3)CC[C@@H]12`, the minimal effective concentration in the series with Clostridioides difficile [1] was 500 µM.
Same read-out and setting: in the case of `COC(=O)CC[C@@H](C)[C@H]1CC[C@H]2[C@@H]3C[C@H](O)[C@@H]4C[C@H](O)CC[C@]4(C)[C@H]3CC[C@]12C` it was 500 µM.
`COC(=O)CC[C@@H](C)[C@H]1CC[C@H]2[C@@H]3[C@H](OC)C[C@@H]4C[C@H](O)CC[C@]4(C)[C@H]3CC[C@]12C`: the minimal effective concentration in the series with Clostridioides difficile [1] came to 500 µM.
In turn, `CO[C@@H]1CC[C@@]2(C)[C@@H](C1)C[C@H](OS(=O)(=O)[O-])[C@@H]1[C@@H]2CC[C@]2(C)[C@@H]([C@H](C)CCC(=O)N3CCCC3)CC[C@@H]12.[Na+]` came in with a Ki at Clostridioides difficile [5] of 20 µM. Besides, the inhibition result in the series on Clostridioides difficile [6] is “Active”. Also, the Papp in [7] came to 2.1 ×10⁻⁶ cm/s; in series [8], 0.1 ×10⁻⁶ cm/s. For the same compound, the minimal effective concentration in the series on Clostridioides difficile [1] turned out to be 50 µM. In the series on Clostridioides difficile [3], the Activity was 9%.
Turning to `COC(=O)CC[C@@H](C)[C@H]1CC[C@H]2[C@@H]3[C@H](O)C[C@@H]4C[C@H](O)CC[C@]4(C)[C@H]3CC[C@]12C`, the results for the Ki on Clostridioides difficile [5] and on Clostridioides difficile [9] were 118 µM and 44 µM, respectively. The minimal effective concentration in the series with Clostridioides difficile [1] came out at 500 µM. For the same compound, the Activity with Clostridioides difficile [3] stood at 73%.
For `C[C@H](CCC(=O)NC(C)(C)CO)[C@H]1CC[C@H]2[C@@H]3[C@H](O)C[C@@H]4C[C@H](O)CC[C@]4(C)[C@H]3CC[C@]12C`, the minimal effective concentration in the series with Clostridioides difficile [1] was 500 µM.
Take `COC(=O)CC[C@@H](C)[C@H]1CC[C@H]2[C@@H]3[C@@H](OC)C[C@@H]4C[C@H](O)CC[C@]4(C)[C@H]3CC[C@]12C`: in the series on Clostridioides difficile [1], the minimal effective concentration stood at 500 µM.
In the case of `COC(=O)CC[C@@H](C)[C@H]1CC[C@H]2[C@@H]3[C@@H](OC)C[C@@H]4C[C@H](OC)CC[C@]4(C)[C@H]3CC[C@]12C`, the minimal effective concentration with Clostridioides difficile [1] is 500 µM.
For `C[C@H](CCC(=O)Nc1cccc(S(=O)(=O)O)c1)[C@H]1CC[C@H]2[C@@H]3[C@H](O)C[C@@H]4C[C@H](O)CC[C@]4(C)[C@H]3C[C@H](O)[C@]12C`, the minimal effective concentration with Clostridioides difficile [1] was over 1000 µM. Besides, the IC50 in the series on Clostridioides difficile [10] came to 58 µM. Further, in the series with Clostridioides difficile [3], the Activity turned out to be 78%.
Take `CCCCNC(=O)CC[C@@H](C)[C@H]1CC[C@H]2[C@@H]3[C@H](O)C[C@@H]4C[C@H](O)CC[C@]4(C)[C@H]3CC[C@]12C`: the minimal effective concentration in the series with Clostridioides difficile [1] was 500 µM.
On the same count and under the same terms, next, `C[C@H](CCC(=O)N1CCCC1)[C@H]1CC[C@H]2[C@@H]3[C@H](O)C[C@@H]4C[C@H](O)CC[C@]4(C)[C@H]3CC[C@]12C`: 50 µM; `COC(=O)CC[C@@H](C)[C@H]1CC[C@H]2[C@@H]3[C@@H](O)C[C@@H]4C[C@H](O)CC[C@]4(C)[C@H]3CC[C@]12C`: 50 µM; `COC(=O)CC[C@@H](C)[C@H]1CC[C@H]2[C@H]3[C@H](CC[C@]12C)[C@@]1(C)CC[C@@H](O)C[C@H]1C[C@@]3(C)O`: 50 µM.
The same measure, in the same setting: next, `COC(=O)CC[C@@H](C)[C@H]1CC[C@H]2[C@@H]3[C@H](OC)C[C@@H]4C[C@H](OC)CC[C@]4(C)[C@H]3CC[C@]12C`: 500 µM.
`CC(=O)O[C@@H]1CC[C@@]2(C)[C@@H](C1)C[C@H](OC(C)=O)[C@@H]1[C@@H]2CC[C@]2(C)[C@@H]([C@H](C)CCC(N)=O)CC[C@@H]12`: in the series with Clostridioides difficile [11], the Activity result is reported as “Toxic”. For the same compound, the minimal effective concentration with Clostridioides difficile [1] is 50 µM.
With `C[C@H](CCC(=O)O)[C@H]1CC[C@H]2[C@@H]3C[C@H](O)[C@@H]4C[C@H](O)CC[C@]4(C)[C@H]3CC[C@]12C` [HYODEOXYCHOLIC_ACID], in the series on Clostridioides difficile [11], the Activity result was “Toxic”. In the series on Clostridioides difficile [1], the minimal effective concentration came out at 500 µM.
Regarding `C[C@H](CCC(=O)O)[C@H]1CC[C@H]2[C@@H]3[C@@H](O)C[C@@H]4C[C@H](O)CC[C@]4(C)[C@H]3CC[C@]12C` [URSODIOL], the minimal effective concentration with Clostridioides difficile [12] came out at 500 µM.
For `CO[C@@H]1CC[C@@]2(C)[C@@H](C1)C[C@H](OC)[C@@H]1[C@@H]2CC[C@]2(C)[C@@H]([C@H](C)CCC(=O)O)CC[C@@H]12`, the minimal effective concentration in the series on Clostridioides difficile [1] was over 1000 µM. Further, the Activity with Clostridioides difficile [3] is reported as 75%.
Regarding `C[C@H](CCC(=O)N1CCCC1)[C@H]1CC[C@H]2[C@@H]3[C@@H](O)C[C@@H]4C[C@H](O)CC[C@]4(C)[C@H]3CC[C@]12C`, the minimal effective concentration in the series with Clostridioides difficile [1] was 100 µM.
Turning to `C[C@H](CCC(C)(C)O)[C@H]1CC[C@H]2[C@H]3[C@H](CC[C@]12C)[C@@]1(C)CC[C@@H](O)C[C@H]1C[C@@]3(C)O`, the minimal effective concentration in the series on Clostridioides difficile [1] was over 1000 µM.
As to `CC(=O)O[C@@H]1CC[C@@]2(C)[C@@H](C1)C[C@@H](OC(C)=O)[C@@H]1[C@@H]2CC[C@]2(C)[C@@H]([C@H](C)CCC(N)=O)CC[C@@H]12`, the minimal effective concentration in the series on Clostridioides difficile [1] was found to be 50 µM.
Turning to `CO[C@@H]1CC[C@@]2(C)[C@@H](C1)C[C@@H](O)[C@@H]1[C@@H]2CC[C@]2(C)[C@@H]([C@H](C)CCC(=O)O)CC[C@@H]12`, the Activity entry in the series on Clostridioides difficile [11] is given as “Toxic”. For the same compound, the minimal effective concentration in the series with Clostridioides difficile [1] was over 100 µM.
In the case of `C[C@H](CCC(=O)O)[C@H]1CC[C@H]2[C@@H]3[C@H](O)C[C@@H]4C[C@H](O)CC[C@]4(C)[C@H]3CC[C@]12C` [CHENODIOL], in the series on Clostridioides difficile [1], the minimal effective concentration was 500 µM.
In the case of `COC(=O)CC[C@@H](C)[C@H]1CC[C@H]2[C@@H]3[C@H](O)C[C@@H]4C[C@H](OC)CC[C@]4(C)[C@H]3CC[C@]12C`, the minimal effective concentration with Clostridioides difficile [1] came to 500 µM.
The same measure, in the same setting: next, `C[C@H](CCC(=O)O)[C@H]1CC[C@H]2[C@@H]3[C@@H](OS(=O)(=O)O)C[C@@H]4C[C@H](O)CC[C@]4(C)[C@H]3CC[C@]12C`: 3000 µM.
In the case of `COC(=O)CC[C@@H](C)[C@H]1CC[C@H]2[C@@H]3[C@@H](O)C[C@@H]4C[C@H](OC)CC[C@]4(C)[C@H]3CC[C@]12C`, in the series on Clostridioides difficile [1], the minimal effective concentration was found to be 500 µM.
For `CO[C@@H]1CC[C@@]2(C)[C@@H](C1)C[C@H](O)[C@@H]1[C@@H]2CC[C@]2(C)[C@@H]([C@H](C)CCC(=O)O)CC[C@@H]12`, the Activity entry in the series on Clostridioides difficile [11] was “Toxic”. Further, in the series on Clostridioides difficile [1], the minimal effective concentration was over 500 µM.
For `CCCCNC(=O)CC[C@@H](C)[C@H]1CC[C@H]2[C@@H]3[C@@H](O)C[C@@H]4C[C@H](O)CC[C@]4(C)[C@H]3CC[C@]12C`, in the series on Clostridioides difficile [1], the minimal effective concentration stood at 500 µM.
Turning to `CO[C@H]1C[C@@H]2C[C@H](O)CC[C@]2(C)[C@H]2CC[C@]3(C)[C@@H]([C@H](C)CCC(=O)O)CC[C@H]3[C@H]12`, the Activity entry in the series with Clostridioides difficile [11] is given as “Toxic”. Moreover, in the series with Clostridioides difficile [1], the minimal effective concentration was over 500 µM.

The values are drawn from ChEMBL document CHEMBL4007511, “Synthesis and Biological Evaluation of Bile Acid Analogues Inhibitory to Clostridium difficile Spore Germination” (J Med Chem, 2017).
